Active and inactive are the calls of the source. No cut-off for these calls is given here.
Experiments:
[1] = tested on: Cerebellar granule neurone; assay: Neuroprotective activity against glutamate-induced excitotoxicity in mouse primary cerebellar granule neurons assessed as increase in cell viability at 1 uM preincubated for 2 hrs followed by glutamate challenge measured after 24 hrs by MTT assay; type: functional
[2] = tested on: Cerebellar granule neurone; assay: Cytotoxicity against mouse primary cerebellar granule neurons assessed as decrease in cell viability at 100 uM after 24 hrs by MTT assay
[3] = tested on: Cerebellar granule neurone; assay: Neuroprotective activity against glutamate-induced excitotoxicity in mouse primary cerebellar granule neurons assessed as increase in cell viability preincubated for 2 hrs followed by glutamate challenge measured after 24 hrs by MTT assay; type: functional
[4] = tested on: Aorta; assay: Vasodilating activity in Sprague-Dawley rat aortic ring precontracted with phenylephrine in absence of endothelium; type: functional, tissue-based; conditions: for EC50: Rattus norvegicus, Sprague-Dawley, Aorta
[5] = tested on: Aorta; assay: Vasodilating activity in Sprague-Dawley rat aortic ring precontracted with phenylephrine in presence of endothelium; type: functional, tissue-based; conditions: for EC50: Rattus norvegicus, Sprague-Dawley, Aorta
[6] = tested on: Cerebellar granule neurone; assay: Neuroprotective activity against glutamate-induced excitotoxicity in mouse primary cerebellar granule neurons assessed as increase in cell viability up to 10 uM preincubated for 2 hrs followed by glutamate challenge measured after 24 hrs by MTT assay; type: functional
[7] = tested on: Cortical neurone; assay: Neuroprotective activity against glutamate-induced neuronal damage in rat cortical neurons assessed as increase in cell viability preincubated for 2 hrs followed by glutamate challenge measured after 24 hrs by MTT assay; type: functional, cell-based
Method in brief: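 Rat primary cortical neurons treated with compound for 2 h, then exposed to 200 μM glutamate for another 24 h without compound removal. Viability by MTT assay. Memantine 5 μM served as positive control.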

[8] = tested on: Cortical neurone; assay: Neuroprotective activity against glutamate-induced neuronal damage in rat cortical neurons assessed as increase in cell viability preincubated for 2 hrs followed by glutamate challenge measured after 24 hrs by […]/propidium iodide staining-based inverted fluorescence microscopic method; type: functional
Method in brief: (§1)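 Rat primary cortical neurons given compound for 2 h, then 200 μM glutamate for 24 h in its presence. Viability by FDA/PI double staining, with live cells green (FDA) and dead cells red (PI), scored from fluorescence images. Memantine 5 μM used as positive control.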

[9] = tested on: Cortical neurone; assay: Neuroprotective activity against glutamate-induced neuronal damage in rat cortical neurons assessed as decrease in intracellular calcium influx at 15 uM preincubated for 5 min followed by glutamate challenge measured over 280 secs by Fluo-3/AM dye-based fluorescence assay; type: functional, cell-based
Method in brief: (§2)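 Cortical neurons loaded with Fluo-3/AM (5 μM) for 30 min at 37 °C, then held in HBSS for 30 min at room temperature. Dye washed out, compound applied for 5 min, and cells imaged with a 20× objective to follow calcium influx.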

[10] = tested on: Cortical neurone; assay: Neuroprotective activity against glutamate-induced neuronal damage in rat cortical neurons assessed as decrease in H2O2 formation preincubated for 2 hrs followed by glutamate challenge measured after 12 hrs by H2DCF-DA dye-based fluorescence assay; type: functional, cell-based
Method in brief: (§3)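 Cortical neurons pretreated 2 h with compound, then exposed to 200 μM glutamate for 12 h in its presence. Probes added for a further 30 min: H2DCF-DA 5 μM (H2O2), HPF 10 μM (·OH), DHE 5 μM (superoxide), DAF-FM 5 μM (NO), DHR123 10 μM (peroxynitrite). Intracellular fluorescence measured.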

[11] = tested on: Cortical neurone; assay: Neuroprotective activity against glutamate-induced neuronal damage in rat cortical neurons assessed as decrease in formation of hydroxy radicals preincubated for 2 hrs followed by glutamate challenge measured after 12 hrs by HPF dye-based fluorescence assay; type: functional, cell-based; method in brief: as §3
[12] = tested on: Cortical neurone; assay: Neuroprotective activity against glutamate-induced neuronal damage in rat cortical neurons assessed as decrease in formation of superoxide anions preincubated for 2 hrs followed by glutamate challenge measured after 12 hrs by DHE dye-based fluorescence assay; type: functional, cell-based; method in brief: as §3
[13] = tested on: Cortical neurone; assay: Neuroprotective activity against glutamate-induced neuronal damage in rat cortical neurons assessed as decrease in formation of nitric oxide preincubated for 2 hrs followed by glutamate challenge measured after 12 hrs by DAF-FM dye-based fluorescence assay; type: functional, cell-based; method in brief: as §3
[14] = tested on: Cortical neurone; assay: Neuroprotective activity against glutamate-induced neuronal damage in rat cortical neurons assessed as decrease in formation of peroxynitrite preincubated for 2 hrs followed by glutamate challenge measured after 12 hrs by DHR123 dye-based fluorescence assay; type: functional, cell-based; method in brief: as §3
[15] = tested on: Cortical neurone; assay: Neuroprotective activity in rat cortical neurons assessed as inhibition of glutamate-induced decrease in mitochondrial membrane potential at 5 to 45 uM preincubated for 2 hrs followed by glutamate challenge measured after 12 hrs by JC1 staining-based fluorescence assay; type: functional, cell-based
Method in brief: (§4)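 Cortical neurons given compound for 2 h, then 200 μM glutamate for 12 h without compound removal. Fluorescence read at 488 nm excitation with dual emission at 529/590 nm.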

[16] = tested on: Cortical neurone; assay: Neuroprotective activity against glutamate-induced neuronal damage in rat cortical neurons assessed as increase in cell viability at 5 uM preincubated for 2 hrs followed by glutamate challenge measured after 24 hrs by […]/propidium iodide staining-based inverted fluorescence microscopic method; type: functional; method in brief: as §1
[17] = tested on: Cortical neurone; assay: Neuroprotective activity against glutamate-induced neuronal damage in rat cortical neurons assessed as decrease in intracellular calcium influx at 5 uM preincubated for 5 min followed by glutamate challenge measured over 280 secs by Fluo-3/AM dye-based fluorescence assay; type: functional, cell-based; method in brief: as §2
[18] = tested on: Cortical neurone; assay: Neuroprotective activity against glutamate-induced neuronal damage in rat cortical neurons assessed as decrease in H2O2 formation at 5 uM preincubated for 2 hrs followed by glutamate challenge measured after 12 hrs by H2DCF-DA dye-based fluorescence assay; type: functional, cell-based; method in brief: as §3
[19] = tested on: Cortical neurone; assay: Neuroprotective activity against glutamate-induced neuronal damage in rat cortical neurons assessed as decrease in formation of hydroxy radicals at 5 uM preincubated for 2 hrs followed by glutamate challenge measured after 12 hrs by HPF dye-based fluorescence assay; type: functional, cell-based; method in brief: as §3
[20] = tested on: Cortical neurone; assay: Neuroprotective activity against glutamate-induced neuronal damage in rat cortical neurons assessed as decrease in formation of superoxide anions at 5 uM preincubated for 2 hrs followed by glutamate challenge measured after 12 hrs by DHE dye-based fluorescence assay; type: functional, cell-based; method in brief: as §3
[21] = tested on: Cortical neurone; assay: Neuroprotective activity against glutamate-induced neuronal damage in rat cortical neurons assessed as decrease in formation of nitric oxide at 5 uM preincubated for 2 hrs followed by glutamate challenge measured after 12 hrs by DAF-FM dye-based fluorescence assay; type: functional, cell-based; method in brief: as §3
[22] = tested on: Cortical neurone; assay: Neuroprotective activity against glutamate-induced neuronal damage in rat cortical neurons assessed as decrease in formation of peroxynitrite at 5 uM preincubated for 2 hrs followed by glutamate challenge measured after 12 hrs by DHR123 dye-based fluorescence assay; type: functional, cell-based; method in brief: as §3
[23] = tested on: Cortical neurone; assay: Neuroprotective activity in rat cortical neurons assessed as inhibition of glutamate-induced decrease in mitochondrial membrane potential at 5 uM preincubated for 2 hrs followed by glutamate challenge measured after 12 hrs by JC1 staining-based fluorescence assay; type: functional, cell-based; method in brief: as §4

| EC50 [4] | EC50 [5] | SMILES | Activity [1] | Activity [2] | EC50 [3] | Emax [4] | Emax [5] | Activity [6] | further results |
| --- | --- | --- | --- | --- | --- | --- | --- | --- | --- |
| 34.4 µM | 24.6 µM | NC12CC3CC(CCCO[N+](=O)[O-])(C1)CC(CCCO[N+](=O)[O-])(C3)C2 | Active | Toxic | 39.8 µM | 95.4% | 97.7% | – | – |
| – | – | CCCC12CC3CC(N)(C1)CC(CO[N+](=O)[O-])(C3)C2 (stereo unspecified) | – | Toxic | 38.1 µM | – | – | Active | – |
| 50.6 µM | 46.4 µM | CCC12CC3CC(N)(C1)CC(CO[N+](=O)[O-])(C3)C2 (stereo unspecified) | Active | – | 10.7 µM | 98.2% | 101% | – | Activity [7]: Dose-dependent effect; Activity [8]: Dose-dependent effect; Activity [9]: Active; Activity [10]: Dose-dependent effect; Activity [11]: Dose-dependent effect; Activity [12]: Dose-dependent effect; Activity [13]: Dose-dependent effect; Activity [14]: Dose-dependent effect; inhibition [15]: Active |
| – | – | CC12CC3CC(C)(C1)CC(N)(C3)C2 [MEMANTINE] | Active | – | 2.48 µM | – | – | – | Activity [16]: Active; Activity [17]: Active; Activity [18]: Active; Activity [19]: Active; Activity [20]: Active; Activity [21]: Active; Activity [22]: Active; inhibition [23]: Active |
| – | – | CC(CC12CC3CC(N)(C1)CC(CC(C)O[N+](=O)[O-])(C3)C2)O[N+](=O)[O-] (stereo unspecified) | – | Toxic | 43 µM | – | – | Active | – |
| – | – | CCCC12CC3CC(N)(C1)CC(CCCO[N+](=O)[O-])(C3)C2 (stereo unspecified) | – | Toxic | 57.6 µM | – | – | Active | – |
| – | – | CC12CC3CC(N)(C1)CC(CO[N+](=O)[O-])(C3)C2 (stereo unspecified) | – | – | 25.2 µM | – | – | Active | – |
| – | – | CCC12CC3CC(N)(C1)CC(CC(C)CO[N+](=O)[O-])(C3)C2 (stereo unspecified) | – | Toxic | 55.2 µM | – | – | Active | – |
| 146 µM | – | CCC12CC3CC(N)(C1)CC(O[N+](=O)[O-])(C3)C2 (stereo unspecified) | Active | – | 15.4 µM | 42% | 39.5% | – | – |
| 26.9 µM | 24.4 µM | CCC12CC3CC(N)(C1)CC(CCCO[N+](=O)[O-])(C3)C2 (stereo unspecified) | Active | Toxic | 35.2 µM | 89.8% | 95% | – | – |
| 94.8 µM | – | CCCC12CC3CC(N)(C1)CC(O[N+](=O)[O-])(C3)C2 (stereo unspecified) | Active | – | 17.1 µM | 61.7% | 52% | – | – |
| 57.1 µM | 36 µM | NC12CC3CC(CCO[N+](=O)[O-])(C1)CC(CCO[N+](=O)[O-])(C3)C2 | – | Toxic | 25.9 µM | 99.4% | 102% | Active | – |
| – | – | CC12CC3CC(N)(C1)CC(CCCO[N+](=O)[O-])(C3)C2 (stereo unspecified) | – | Toxic | 39.8 µM | – | – | Active | – |
| 36.5 µM | 32 µM | CC(CO[N+](=O)[O-])CC12CC3CC(N)(C1)CC(CC(C)CO[N+](=O)[O-])(C3)C2 (stereo unspecified) | Active | Toxic | 53.2 µM | 95.8% | 100% | – | – |
| – | – | CC12CC3CC(N)(C1)CC(O[N+](=O)[O-])(C3)C2 (stereo unspecified) | – | – | 24.6 µM | – | – | Active | – |
| – | – | CCC12CC3CC(N)(C1)CC(CC(C)O[N+](=O)[O-])(C3)C2 (stereo unspecified) | – | Toxic | 58.4 µM | – | – | Active | – |
| 62.8 µM | 55 µM | NC12CC3CC(CO[N+](=O)[O-])(C1)CC(CO[N+](=O)[O-])(C3)C2 | Active | – | 18.9 µM | 90.5% | 96.8% | – | – |

From ChEMBL document CHEMBL4261483, “Synthesis and biological evaluation of memantine nitrates as a potential treatment for neurodegenerative diseases” (Medchemcomm, 2017)
